The values that follow come from ChEMBL document CHEMBL2407018, “Luteolin suppresses the differentiation of THP-1 cells through the Inhibition of NOX2 mRNA expression and the membrane translocation of p47phox” (J Nat Prod, 2013).

Calls of active or inactive are those of the source. The rule behind the calls is not given here.

Experiment [1] addresses T1, NADPH oxidase 2 (Homo sapiens) (UniProt P04839).
T1 sequence (whole entry): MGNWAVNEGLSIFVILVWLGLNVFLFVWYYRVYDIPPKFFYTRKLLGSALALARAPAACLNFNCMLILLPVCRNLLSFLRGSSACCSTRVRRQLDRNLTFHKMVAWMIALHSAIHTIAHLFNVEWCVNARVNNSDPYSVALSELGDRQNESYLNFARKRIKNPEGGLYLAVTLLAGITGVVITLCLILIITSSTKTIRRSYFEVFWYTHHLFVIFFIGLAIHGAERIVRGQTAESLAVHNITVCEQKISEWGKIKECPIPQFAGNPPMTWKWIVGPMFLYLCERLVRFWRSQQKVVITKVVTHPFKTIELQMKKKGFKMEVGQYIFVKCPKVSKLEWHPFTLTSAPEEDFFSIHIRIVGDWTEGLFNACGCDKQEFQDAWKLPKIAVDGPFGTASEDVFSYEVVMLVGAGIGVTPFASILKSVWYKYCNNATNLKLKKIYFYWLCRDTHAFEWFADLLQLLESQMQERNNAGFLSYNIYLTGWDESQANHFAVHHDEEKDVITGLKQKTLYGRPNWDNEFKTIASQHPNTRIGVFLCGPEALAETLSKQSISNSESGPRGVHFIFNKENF
Briefly: Inhibition of NOX2 in human THP1 cells assessed as downregulation of TPA-induced CD36 mRNA expression at 20 uM incubated for 1 hr prior to TPA challenge measured after 24 hrs by RT-PCR analysis. Conditions: THP-1. The experiment is classed as cell-based. The procedure, abridged:
(§1)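 THP-1 cells grown in RPMI1640 with 10% heat-inactivated FCS and penicillin/streptomycin at 37 °C, 5% CO2. Seeded at 2 × 10^6 cells per 3.5 cm dish. Compound added 1 h before 100 nM TPA for 24 h. Cells scraped, washed in cold PBS, lysed in TRIzol for total RNA. Transcripts measured by RT-PCR and normalized to 18s rRNA.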

The target of experiment [2] is T1, NADPH oxidase 2 (Homo sapiens). Briefly: Inhibition of NOX2 in human THP1 cells assessed as downregulation of TPA-induced CD11b mRNA expression at 20 uM incubated for 1 hr prior to TPA challenge measured after 24 hrs by RT-PCR analysis. Conditions: THP-1. In kind it is cell-based. The procedure, abridged: as §1
Experiment [3] shares this target. Briefly: Inhibition of NOX2 in human THP1 cells assessed as downregulation of TPA-induced CD14 mRNA expression at 20 uM incubated for 1 hr prior to TPA challenge measured after 24 hrs by RT-PCR analysis. The conditions noted are these: THP-1. In kind it is cell-based. In short, it runs like this:
as §1

Experiment [4] has the same target. Briefly: Inhibition of NOX2 in human THP1 cells assessed as suppression of TPA-induced cell adhesion at 20 uM incubated for 1 hr prior to TPA challenge measured after 24 hrs by microscopic analysis. The experiment is classed as cell-based. The conditions noted are these: THP-1. In short, it runs like this:
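THP-1 cells at 2 × 10^6 per 3.5 cm dish in RPMI1640 with 10% FCS. Exposed to compound for 1 h, then to 100 nM TPA for 24 h. Dishes washed three times with PBS and the remaining adherent cells inspected by microscope.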

Experiment [5] has the same target. The experiment is described as follows: Inhibition of NOX2 in human THP1 cells assessed as downregulation of TPA-induced CD36 mRNA expression at 0.2 to 2 uM incubated for 1 hr prior to TPA challenge measured after 24 hrs by RT-PCR analysis. In kind it is cell-based. Conditions: THP-1. In short, it runs like this:
(§2)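 THP-1 cells, 2 × 10^6 per 3.5 cm dish, pretreated 1 h with 0.2, 2 or 20 μM, then 100 nM TPA for 24 h. Cells scraped and washed in cold PBS, TRIzol RNA extracted. CD11b, CD14 and CD36 transcripts measured by RT-PCR and normalized to 18s rRNA.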

Experiment [6] has the same target. The experiment is described as follows: Inhibition of NOX2 in human THP1 cells assessed as downregulation of TPA-induced CD14 mRNA expression at 0.2 to 2 uM incubated for 1 hr prior to TPA challenge measured after 24 hrs by RT-PCR analysis. The conditions noted are these: THP-1. The experiment is classed as cell-based. In short, it runs like this: as §2
Experiment [7] shares this target. The experiment is described as follows: Inhibition of NOX2 in human THP1 cells assessed as suppression of TPA-induced membrane translocation of p47phox at 20 uM incubated for 1 hr prior to TPA challenge measured after 12 hrs by Western blot analysis. The experiment is classed as cell-based. The conditions noted are these: THP-1. The procedure, abridged:
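Cells pretreated 1 h, then 100 nM TPA for 12 h. Lysed in digitonin buffer B (pH 7.5); after 12000g for 15 min the pellet was solubilized in buffer B with 1% Triton X-100 to give the membrane fraction. 20 μg protein run on 12% SDS-PAGE, blotted for p47phox.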
For orientation: A western blot detects proteins with antibodies after separation by electrophoresis.

In experiment [8] the test system is THP-1. Briefly: Inhibition of TPA-induced MEK/ERK phosphorylation in human THP1 cells at 20 uM incubated for 1 hr prior to TPA challenge measured after 15 mins by Western blot analysis. The experiment is classed as cell-based. In short, it runs like this: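 THP-1 cells pretreated 1 h, then 100 nM TPA for 15 min. Lysed in buffer A (Tris pH 7.4 with phosphatase inhibitors, 1% Triton X-100). 20 μg protein run on 12% SDS-PAGE and PVDF, probed for phospho- and total MEK and ERK (1:1000) with biotin secondary and ABC detection.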

For experiment [9], the target named is T1, NADPH oxidase 2 (Homo sapiens). The experiment is described as follows: Inhibition of NOX2 in human THP1 cells assessed as downregulation of TPA-induced CD11b mRNA expression at 0.2 to 2 uM incubated for 1 hr prior to TPA challenge measured after 24 hrs by RT-PCR analysis. The experiment is classed as cell-based. Conditions: THP-1. The procedure, abridged:
as §2

Experiment [10] relates to THP-1. The experiment is described as follows: Downregulation of TPA-induced NOX2 mRNA expression in human THP1 cells at 20 uM incubated for 1 hr prior to TPA challenge measured after 24 hrs by RT-PCR analysis. In kind it is functional, cell-based. In short, it runs like this:
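THP-1 cells in RPMI1640 with 10% FCS, 2 × 10^6 cells per 3.5 cm dish, pretreated 1 h, then 100 nM TPA for 24 h. Total RNA extracted in TRIzol, NOX2 measured by RT-PCR and normalized to 18s rRNA.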

Experiment [11] concerns the target T1, NADPH oxidase 2 (Homo sapiens). The experiment is described as follows: Inhibition of NOX2 in human THP1 cells assessed as suppression of TPA-induced intracellular ROS accumulation at 20 uM incubated for 1 hr prior to TPA challenge measured after 24 hrs by flow cytometric analysis. In kind it is cell-based. The conditions noted are these: THP-1. The procedure, abridged: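 THP-1 cells pretreated 1 h, then 100 nM TPA for 24 h. Cells scraped, stained 20 min with 10 μM carboxy-H2DCFDA in PBS with […] in a 5% CO2 incubator, and washed three times in ice-cold PBS. DCF fluorescence read by flow cytometry.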
For orientation: Flow cytometry measures light scatter and fluorescence of single cells or particles in a stream.

On to `O=c1cc(-c2ccc(O)cc2)oc2cc(O)cc(O)c12`, for which the inhibition result in experiment [1], in experiment [2], in experiment [3] and in experiment [4] was “Active” each time.
For the compound `O=c1cc(-c2ccc(O)c(O)c2)oc2cc(O)cc(O)c12`, the inhibition entry (in experiment [5]; in experiment [6]; in the experiment on THP-1 [8]; in [9]) was “inactive” throughout. For the same compound, the inhibition result in experiment [1], in [7], in experiment [2], in [11], in experiment [3] and in [4] was “Active” each time. The outcome in the experiment with THP-1 [10] was Active.
Turning to `O=c1cc(-c2ccccc2)oc2cc(O)cc(O)c12`, the inhibition entry in experiment [1], in experiment [2], in [3] and in experiment [4] was “Active” in each case.
Take `O=c1cc(-c2cc(O)c(O)c(O)c2)oc2cc(O)cc(O)c12`: the inhibition entry in [1], in experiment [7], in experiment [2], in [3] and in [4] was “inactive” throughout. The outcome with THP-1 [10] was inactive.
